Assay outcomes from PubChem.
F508del corr: CFTR F508del correction in bronchial cells | actives 0.36% (n = 350,000) | CFBE cells, YFP halide quenching; stimulated with forskolin plus potentiator P3; % fluorescence drop versus neutral controls | activity (quench increase), % at 7.58 µM;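 active = mean added fluorescence quench of at least 8% versus neutral control, with both replicates also reaching 8%; inconclusive = only one of the mean or replicate conditions met; inactive = mean below 8% and not both replicates reaching 8%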;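 also: cells transiently co-express mutant CFTR-F508del with the halide-sensitive YFP; corrector assay measuring rescue of mutant channel to the surface after 24 h compound exposure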
PDI turbidity: blocks human protein disulfide isomerase activity. P07237. PDI insulin aggregation turbidity, A650, 90 min. inhibition, % at 10 µM. actives 0.052% (n = 350,000);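 active = mean inhibition across replicates of 30% or more, whatever share of single replicates reach that level; inconclusive = mean inhibition below 30% while every single replicate reaches 30%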
Target sequence (P07237 whole entry, looked up): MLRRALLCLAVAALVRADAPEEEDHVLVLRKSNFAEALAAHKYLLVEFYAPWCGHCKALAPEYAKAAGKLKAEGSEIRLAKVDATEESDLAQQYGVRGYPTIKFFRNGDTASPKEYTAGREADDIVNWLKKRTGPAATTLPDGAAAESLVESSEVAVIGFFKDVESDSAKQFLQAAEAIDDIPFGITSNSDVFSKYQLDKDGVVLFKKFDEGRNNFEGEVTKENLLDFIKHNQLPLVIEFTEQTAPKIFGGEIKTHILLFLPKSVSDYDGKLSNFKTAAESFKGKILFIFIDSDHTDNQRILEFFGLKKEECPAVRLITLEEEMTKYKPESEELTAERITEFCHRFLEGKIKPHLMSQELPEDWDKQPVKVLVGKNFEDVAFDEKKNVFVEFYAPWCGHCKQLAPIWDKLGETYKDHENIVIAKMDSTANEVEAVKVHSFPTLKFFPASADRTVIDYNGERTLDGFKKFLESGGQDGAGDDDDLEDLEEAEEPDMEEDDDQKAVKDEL
ERp5 block: blocks human ERp5 reductase activity on insulin | Q15084 | ERp5 insulin aggregation, absorbance 650 nm, 90 min | inhibition, % at 9.99 µM | actives 0.05% (n = 350,000);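 active = mean replicate inhibition above about 25%, with every replicate also reaching it, limit read from the data, passing the limit was not always enough; inconclusive = only one of those two criteria met; inactive = neither criterion met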
DENV2 CPE: inhibitors of DENV2 cytopathic effect; DENV2-infected cells, cytopathic effect rescue, plate reader; CPE inhibition, % at 9.99 µM; actives 1.7% (n = 350,000); AID 651640; in the data active = CPE inhibition above about 20%, passing the limit was not always enough; inconclusive = no clear call, values can overlap the other calls; tested in BHK-21 cells;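 also: 0% = median of neutral control wells and 100% = median of positive control wells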
Statin myotox sup: protects C2C12 myotubes from simvastatin toxicity; ATP luminescence, 48 h; scaled: DMSO 0, geranylgeraniol control 100; rescue of ATP level, % at 7.49 µM; actives 0.78% (n = 330,000);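 active = mean ATP rescue above about 67%, or every replicate alone reaching that limit, limit read from the data, passing the limit was not always enough; inconclusive = no clear call, values can overlap the other calls; inactive = mean under the limit and some replicate under it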;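 also: myotubes were challenged with 10 µM simvastatin during compound exposure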
Cneo AK release: Cryptococcus neoformans lysis via adenylate kinase release; AID 651654; lysis activity, % at 15 µM; C. neoformans lysis, adenylate kinase release luminescence, 4 h; normalised: neutral wells 0, clomiphene wells 100; actives 0.2% (n = 360,000);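 active = mean lysis activity across replicates of at least 80%, whatever share of replicates individually reach that level; inactive = mean lysis activity below 80%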
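Material – log-phase Cryptococcus neoformans yeast cells · Input – 5 × 10^6 yeast cells/mL · Medium – fresh YPD growth medium · Doses – single compound concentration per well · Timing – static 4 h at 37 °C with compound, 1 h detection · Detection – adenylate kinase release luminescence · Read-out – signal increase indicating cell lysis · Control set – Clomiphene as positive lysis control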
Active calls of the source: *; ? = inconclusive; nt = not tested or not shown. In the library only some 2.3% were active in any assay of this set; here they are far more common.

SMILES | F508del corr | PDI turbidity | ERp5 block | DENV2 CPE | Statin myotox sup | Cneo AK release
CC(=O)N1[C@@H]2c3ccc(-c4ccccc4)c(=O)n3C[C@H]1[C@H](CO)[C@H]2C(=O)NC1Cc2ccccc2C1 | -4.0 | nt | nt | nt | 1.8 | nt
CN1CCN(C(=O)C[C@@H]2CC[C@H]3[C@@H](COC[C@H](O)CN3C(=O)C3CCCC3)O2)CC1 | -1.1 | nt | -7.3 | 76.1* | 3.3 | -6.0
Cc1noc(C)c1NC(=O)N(C)C[C@H]1OCCCC[C@H](C)Oc2ccc(NC(=O)NC(C)C)cc2C(=O)N([C@H](C)CO)C[C@@H]1C | -3.0 | nt | -4.2 | 102.0* | nt | -6.0
COc1ccccc1OCCNC1CCCC1 | nt | 10.2 | nt | nt | 160.1* | 3.6
COc1ccc(CNC(=O)COC(=O)CN2C(=O)NC3(CCCC3)C2=O)cc1 | 4.3 | -11.1 | -11.7 | 28.8* | 0.9 | 2.4
C[C@@H]1CN([C@@H](C)CO)C(=O)c2cc(NS(=O)(=O)c3cccs3)ccc2O[C@@H](C)CCCCO[C@H]1CN(C)C(=O)c1ccccc1 | 2.8 | nt | 5.7 | 14.0 | 6.3 | -0.8
C[C@H](CO)N1C[C@H](C)[C@H](CN(C)Cc2ccc(Cl)c(Cl)c2)Oc2c(NC(=O)c3nc4ccccc4s3)cccc2C1=O | 0.2 | nt | 0.4 | -6.8 | nt | 0.4
C[C@H](CO)N1C[C@H](C)[C@@H](CN(C)Cc2ccc(C(F)(F)F)cc2)Oc2c(NS(=O)(=O)c3ccccc3)cccc2C1=O | 2.0 | nt | 2.4 | -9.9 | 19.6 | 0.6
COc1ccc2c3c(n(C)c2c1)[C@@H](CO)N(S(C)(=O)=O)CC31CN(C(=O)C2CCCC2)C1 | 0.9 | nt | 3.9 | -6.1 | nt | nt
O=C(Nc1ccc2c(c1)[C@@H]1C[C@H](CC(=O)N3CCCCC3)O[C@@H](CO)[C@@H]1O2)NC1CCCCC1 | -0.9 | nt | -7.2 | 32.2* | nt | nt
Cn1cnc(S(=O)(=O)N[C@@H]2C=C[C@H](CC(=O)N3CCN(c4ccccc4)CC3)O[C@@H]2CO)c1 | 0.3 | nt | -4.5 | 93.9* | nt | nt
O=C(NCC1CCCN1S(=O)(=O)c1cccs1)C(=O)Nc1ccccc1 (stereo not given) | 3.9 | -3.2 | 2.2 | 8.4 | -0.3 | -6.1
CC(C)CC1NC(=O)c2cc3ccccc3cc2-n2c1nc1ccc(F)cc1c2=O (stereo not given) | 0.2 | -6.2 | 3.7 | 10.8 | -15.9 | -0.6
O=C(CCN1C(=O)/C(=C\c2ccccc2)SC1=S)NCCCN1CCOCC1 | -1.6 | 3.9 | 26.4* | 3.8 | 7.0 | -3.7
CCSC1(SCC)N=C(N)C2(C#N)C(c3ccc(F)cc3)C12C#N (stereo not given) | nt | 2.9 | nt | nt | 141.8* | 9.9
C[C@@H]1CN([C@@H](C)CO)C(=O)CCCn2nncc2CO[C@H]1CN(C)Cc1ccc(C(=O)Nc2ccccc2N)cc1 | -1.0 | nt | -1.5 | 10.1 | 20.5 | -5.6
COc1ccc(S(=O)(=O)N2CC[C@H]3[C@H](CO)Nc4ccc(-c5ccc(C#N)cc5)cc4[C@H]32)cc1 | 3.0 | nt | 2.1 | 2.1 | -76.0 | -0.6
CCCNC(=O)N1CC2(C1)CN(C(=O)Nc1ccc(F)cc1)[C@H](CO)c1[nH]c3cc(OC)ccc3c12 | 0.3 | nt | 1.3 | 23.2* | nt | nt
C[C@@H]1CN([C@@H](C)CO)C(=O)c2cc(NC(=O)Nc3ccc4c(c3)OCO4)ccc2O[C@@H]1CN(C)C(=O)Nc1ccc(F)cc1 | 2.2 | nt | nt | 18.8 | -2.2 | 1.2
C[C@H](CO)N1C[C@H](C)[C@H](CN(C)S(=O)(=O)c2cccs2)OCCCC[C@H](C)Oc2ccc(NC(=O)CCC(F)(F)F)cc2C1=O | 0.7 | nt | 1.7 | -14.2 | nt | 2.8
C[C@H]1CN([C@@H](C)CO)C(=O)Cc2cc(NS(=O)(=O)c3cccs3)ccc2O[C@H]1CN(C)CC1CC1 | -0.5 | nt | -0.1 | 12.5 | -1.1 | 52.5
CO[C@H]1CN(C)C(=O)c2cc(NC(=O)c3ccccc3F)ccc2OC[C@@H](C)N(C(=O)c2ccccc2F)C[C@H]1C | -1.6 | nt | 3.1 | -3.9 | -10.1 | -13.9
COC(=O)C1=C(C)N(Cc2ccc(Br)cc2)C(=S)NC1c1cccc(F)c1 (stereo not given) | -0.9 | nt | 3.7 | 25.9* | nt | nt
CC1Cc2ccccc2N1C(=O)C1CCN(S(=O)(=O)Cc2ccccc2)CC1 (stereo not given) | nt | -2.1 | nt | nt | 103.5* | 3.9
C[C@@H]1CCCCO[C@@H](CN(C)C(=O)Nc2ccc3c(c2)OCO3)[C@@H](C)CN([C@H](C)CO)C(=O)c2cc(NC(=O)c3ccccc3)ccc2O1 | 0.8 | nt | 3.8 | 20.4* | nt | 5.3
